Measurements from different studies.
Compare with care: the assays were run in different laboratories.
Matrix: plasma
Route: oral

For `NC[C@@](O)(c1ccc(Cl)cc1)c1ccc(-c2cn[nH]c2)cc1`, the Vd/F was 1400 L (human; 5 mg, patients).
The Vd/F of `COc1cc(C(=O)NC2CCN(C)CC2)c(F)cc1Nc1ncc(C(F)(F)F)c(Oc2cccc3c2C(=O)N(C)C3)n1` is reported as 236 L (human; 100 mg, single dose, patients).
For `CC(C)(Sc1ccncc1-c1ccc(C#N)c2ccccc12)C(=O)O`, the Vd/F was 419 L (male human; 5 mg, single dose, fasted, healthy volunteers).
`Cc1cc(Nc2cc(N3CCN(C)CC3)nc(/C=C/c3ccccc3)n2)n[nH]1` gave a Vd/F of 2280 L (human; 200 mg/m², patients).
For `CO[C@H]1CC[C@H](N2C(=O)CNc3ncc(-c4ccc(C(C)(C)O)nc4)nc32)CC1`, the Vd/F was 236 L (human; 60 mg, patients).
For `COc1ccc([C@@H]2CN(C(=O)[C@@H](O)CO)C[C@@]2(C)[C@@H](C)O)cc1OC1CN(c2ccc(C)cn2)C1`, the Vd/F was 77.7 L (human; 40 mg, single dose, healthy volunteers).
The Vd/F of `C=C(F)C(=O)N1CCN(c2nc(OC[C@@H]3CCCN3C)nc3c2CCN(c2cccc4cccc(Cl)c24)C3)C[C@@H]1CC#N` is reported as 527 L (human; 600 mg, single dose, fasted).
With `CCOc1cc([C@@H](CS(C)(=O)=O)N2C(=O)c3cccc(NC(C)=O)c3C2=O)ccc1OC` the Vd/F was 141 L (human; 30 mg, single dose, healthy volunteers).
The Vd/F of `C[C@@]1(c2cc(NC(=O)c3ccc(C#N)cn3)ccc2F)C=CSC(N)=N1` is reported as 240 L (human; 90 mg, single dose).
`c1cnc2ccc(Nc3nc(NC4CC4)c4nc[nH]c4n3)cc2c1` gave a Vd/F of 163 L (human; 100 mg/m², patients).
